proCasp7 act – procaspase-7 activators, primary screen, counter-screen for procaspase-3 activator project, biochemical, absorbance, HTS, human. Caspase-7 (Homo sapiens), P55210. recombinant procaspase-7, Ac-DEVD-pNA absorbance 405 nm; D23A/D198A/D206A triple mutant, cannot self-cleave; scale: DMSO 0, 5 µM enzyme 100. activation, % at 8.5 µM. 330,000 compounds, 0.093% hits;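 active = percent activation above the screen-wide mean plus 3 SD, cut at about 25% in these data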
Target sequence (P55210 whole entry D23A/D198A/D206A): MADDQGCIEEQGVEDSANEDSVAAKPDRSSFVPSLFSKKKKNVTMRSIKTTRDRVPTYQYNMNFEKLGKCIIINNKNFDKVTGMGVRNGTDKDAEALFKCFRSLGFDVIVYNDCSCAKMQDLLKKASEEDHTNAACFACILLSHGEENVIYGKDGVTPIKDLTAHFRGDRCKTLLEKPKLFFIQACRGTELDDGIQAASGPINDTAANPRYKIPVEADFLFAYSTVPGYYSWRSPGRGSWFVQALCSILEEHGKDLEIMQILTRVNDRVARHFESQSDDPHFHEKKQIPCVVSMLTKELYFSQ
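System: Uncleavable procaspase-7 mutant enzyme; Amount: 2 µM procaspase-7 mutant as dispensed; Schedule: 1 h compound preincubation, 2 h substrate cleavage, 25 °C; Measured by: 405 nm absorbance of p-nitroaniline; Evaluation: percent activation from buffer-corrected 0–120 min absorbance change; Control set: low DMSO alone, high DMSO plus 5 µM PC-7.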
proCasp3 act – activators of human procaspase-3 D3A mutant, primary screen, biochemical, absorbance, PC-3 D3A mutant, single concentration; Caspase-3 (Homo sapiens), P42574; recombinant procaspase-3 D3A, Ac-DEVD-pNA absorbance 405 nm; activation, % at 8.5 µM; 330,000 compounds, 0.11% hits; AID 463141, 2010;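 active = activation above the mean of all tested compounds plus 3 SD, cut at about 21% in these data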;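 note: 0% = DMSO alone and 100% = DMSO wells spiked with extra 5 µM PC-3 D3A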
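Test system: Procaspase-3 D3A mutant; medium: Zinc-free HEPES/NaCl buffer with 0.01% Triton X-100 at pH 7.4; reagent: DEVD-pNA substrate; doses: one concentration, 8.5 µM nominal, 0.8% DMSO; times: 1 h preincubation plus 2 h reaction at 25 °C; signal: Epi-absorbance at 405 nm of released p-nitroaniline, 0 and 120 min; replicates: singlicate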
aDG glyco act – activators of alpha-DG glycosylation, primary screen, uHTS, Pro5-aDG cells, AlphaScreen; activation, % at 10 µM; alpha-DG glycosylation AlphaScreen (IIH6); 0% Pro5, 100% B10-LARGE cell signal; 360,000 compounds, 0.22% hits;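 active = activation of at least 8% versus controls, or a plate z-score of at least 8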;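 note: Pro5 are CHO cells carrying HIG-tagged alpha-DG that lacks glycosylation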
GRIN3A LBD mod – binders of NR3A ligand-binding domain, primary screen, biophysical, differential scanning fluorimetry, uHTS; 340,000 compounds, 2.5% hits; Tm shift relative to glycine control, % at 25 µM; NR3A LBD differential scanning fluorimetry, Tm shift; 0% = protein alone, 100% = glycine-bound protein; Glutamate receptor ionotropic, NMDA 3A (GRIN3A) ligand-binding domain;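 active = melting temperature shift of at least 10% of the positive control shift, at one fixed dose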
MPTP block – mitochondrial permeability transition pore inhibitors, primary screen, biochemical, isolated mouse mitochondria, absorbance | Ca2+ swelling absorbance, 30 min | inhibition, % at 10 µM | 360,000 compounds, 1.4% hits;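 active = inhibition of 50% or more, scaled per plate between neutral and stimulator controls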;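 note: 0% = DMSO wells given calcium and 100% = 1 mM EGTA wells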
* = called active by the depositor; . = no result shown. Compounds with a hit are over-represented: about 3.7% of the library has one in this group of screens.

SMILES	proCasp7 act	proCasp3 act	aDG glyco act	GRIN3A LBD mod	MPTP block
O=C(NCCc1ccncc1)Nc1ccc(Cl)c(Cl)c1	1.2	0.7	0.0	18.0*	24.0
CCc1ccc(N2CC(C(=O)N3CCN(c4ccccn4)CC3)CC2=O)cc1 (configuration not stated)	6.3	3.5	0.4	-0.4	-1.1
CC(Oc1ccc(Cl)cc1)C(=O)N1CCN(C(=O)c2ccco2)CC1 (configuration not stated)	0.2	12.2	0.3	0.5	-0.7
CC1Cc2ccccc2N1C(=O)COC(=O)c1ccc(O)cc1 (configuration not stated)	9.1	2.3	-0.2	0.5	2.1
O=C(NC(=S)Nc1ccc(NC(=O)c2cccs2)cc1)c1cc2ccccc2o1	0.4	3.9	0.9	29.3*	2.3
COC(=O)[C@]1(C)N[C@H](CN(C)C(=O)C2CCCCC2)[C@@H]2C(=O)N(Cc3ccccc3)C(=O)[C@@H]21	8.7	-7.8	0.0	2.2	-2.6
CC(NS(=O)(=O)c1cccc(Cl)c1)C(=O)Nc1ccc(-c2nc3ccccc3s2)cc1 (configuration not stated)	-7.2	-8.6	0.3	29.7*	4.0
Oc1ccc(N=Nc2ccc3ccccc3c2)cc1	-11.2	-14.0	-0.3	23.6*	4.7
CC1Cc2ccccc2N1S(=O)(=O)c1cccc(C(=O)NCCCO)c1 (configuration not stated)	1.5	2.6	0.0	3.7	-4.6
CN(C)S(=O)(=O)c1ccc(N2CCCC2)c(C(=O)NC2CCC(O)CC2)c1 (configuration not stated)	6.2	7.6	-0.1	-1.8	-2.7
Nc1n[nH]c(C2CC2)c1N=Nc1ccc(Cl)c(Cl)c1	-6.9	-2.7	-0.2	33.0*	2.5
Oc1ccccc1-c1cc(-c2ccccc2)n[nH]1	11.6	3.9	0.4	-6.1	2.8
CNS(=O)(=O)c1ccc(CNC[C@H]2O[C@@H](n3ccc(N)nc3=O)[C@H](O)[C@@H]2O)cc1	.	.	-0.1	.	-1.4
CC(=O)Nc1ccc(Nc2cc(C)nc3c(-c4ccc(Cl)cc4)c(C)nn23)cc1	4.0	-8.1	0.8	-4.7	0.5
CC(OC(=O)CCCCCN=C1NS(=O)(=O)c2ccccc21)C(=O)Nc1cc(Cl)cc(Cl)c1 (configuration not stated)	1.7	-1.9	0.2	17.8*	21.0
Nc1nc2c(ncn2[C@@H]2O[C@H](CNCC3=Cc4cc(O)ccc4OC3)[C@@H](O)[C@H]2O)c(=O)[nH]1	.	.	-0.1	.	-3.0
Nc1ccc(-c2nc3c(ccc4ccccc43)[nH]2)cc1	1.7	-6.5	-0.1	10.6*	1.4
CC(=O)OCCn1c([N+](=O)[O-])cnc1C=[N+]([O-])C1CCCCC1	.	.	0.3	.	0.4
CNS(=O)(=O)c1cccc(C(=O)OCC(=O)N2c3ccccc3CC2C)c1 (configuration not stated)	4.2	-2.9	-0.3	13.9*	-1.5
Nc1n[nH]c(C2CC2)c1N=Nc1ccc(Cl)cc1	-5.9	0.8	-0.2	10.9*	1.4
CCO/C=N/Nc1nc(C(F)(F)F)nc2c1cnn2Cc1ccccc1	4.5	-8.1	-0.2	13.1*	3.2
O=C(NCC1CC1)c1csc([C@@H]2O[C@H](CO)[C@H](O)[C@H](O)[C@H]2O)n1	.	.	-0.1	.	-1.7
O=[N+]([O-])c1cccc(-c2csc(Nc3ccccc3)n2)c1	6.5	3.2	0.5	30.3*	3.4
COC(=O)C1CCN(S(=O)(=O)c2c[nH]c(=O)[nH]c2=O)CC1	.	.	0.0	.	-0.9
c1ccc(-c2csc(-c3ccc(-c4csnn4)cc3)n2)cc1	6.3	-0.6	0.0	18.6*	1.1
COc1ccc(OC)c(C(=O)CCCC(=O)c2cc(OC)ccc2OC)c1	1.7	1.4	0.3	-0.5	0.7
Cc1cccc(CN2CCN(C3CN(Cc4cn(Cc5ccc(F)cc5)nn4)S(=O)(=O)C3)CC2)c1 (configuration not stated)	.	.	0.3	.	0.0
COc1cc(/C=C/c2nc3ccccc3c(=O)[nH]2)cc(Br)c1O	-8.4	-4.3	0.0	23.1*	0.9
